Measurements of several laboratories.
Lines come from different studies, so protocols differ.
Target: Cyclin-dependent kinase 2 homolog (CRK2, Plasmodium falciparum, UniProt P61075)

Structure (SMILES)	assay	setting	quantity	value
Cc1ccc(-c2cnc([C@@]3(O)CC[C@H](C(=O)O)C(C)(C)C3)s2)cc1Nc1cccc(C(F)(F)F)n1	binding, competition with immobilised ligand	1 µM	remaining binding	33%
Cc1ccc(C(=O)Nc2ccc(CN3CCN(C)CC3)c(C(F)(F)F)c2)cc1C#Cc1cnc2cccnn12	enzyme activity, inhibitor	23.5 nM	remaining activity	94%
FC(F)(F)Oc1cccc(-c2cnc3ccc(-c4ccncc4)nn23)c1	cell-free assay, competition with immobilised ligand	5 µM	remaining binding	87%
Nc1ncnc2occ(-c3ccc(NC(=O)Nc4cc(C(F)(F)F)ccc4F)cc3)c12	cell-free assay, inhibitor	20 µM	remaining signal	60%
O=C(NCC1CCOCC1)c1n[nH]cc1NC(=O)c1c(F)cccc1F	binding, competition with immobilised ligand	1 µM	remaining binding	100%
Cc1cnn2ncc(-c3ccnc(N(C)C)n3)c2c1	binding	1 µM	remaining binding	82%
O=C(Nc1c[nH]nc1C(=O)NC1CCNCC1)c1cc(F)cc(F)c1	binding, competition with immobilised ligand	1 µM	remaining binding	89%
Nc1ncc2c(n1)-c1c([nH]c3ccc(C#CC4CC4)cc13)CCCC2	binding, competition with immobilised ligand	1 µM	remaining binding	100%
c1cncc(-c2cccc(Nc3nccc(NC4CCCCC4)n3)c2)c1	binding, competition with immobilised ligand	10 µM	remaining binding	100%
CNC(=O)[C@@H]1CC[C@@H](n2c(-c3ccc4cnccc4c3)nc3ccc(C(=O)NCc4cccc(C(N)=O)c4)cc32)C1	binding, competition with immobilised ligand	1 µM	remaining binding	99%
CCN1CCN(Cc2ccc(C(=O)Nc3ccc(C)c(Oc4ccc5c(c4)CC(=O)N5)c3)cc2C(F)(F)F)CC1	binding, competition with immobilised ligand	1 µM	remaining binding	100%
COc1cnc(Nc2cccc(S(N)(=O)=O)c2)nc1N1CCN(c2ccccc2)C(=O)C1	binding, competition with immobilised ligand	1 µM	remaining binding	100%
Cc1nn(C)cc1-c1nc2c(N3CCN(Cc4ccc(Cl)cc4)CC3)c(Cl)cnc2[nH]1	binding, competition with immobilised ligand	1 µM	remaining binding	100%
N[C@@H]1CCN(c2nccc(-c3cnn4ncccc34)n2)C1	binding	1 µM	remaining binding	84%
C[C@@H](c1ccc(-n2cnc3c(N)ncnc32)cc1)N1CCc2nn(C)c(Cc3ccccc3)c2C1=O	binding, competition with immobilised ligand	0.1 µM	remaining binding	83%
C=CC(=O)N1CCC(C(=O)NCC(=O)N2CCN(c3nc(-c4cnc(N)nc4C(F)F)nc(N4CCOCC4)n3)CC2)CC1	binding, competition with immobilised ligand	1 µM	remaining binding	65%
CN(C)c1nccc(-c2cnc3ncccn23)n1	cell-free assay	1 µM	remaining signal	72%
